# Assay outcomes deposited in PubChem by The Scripps Research Institute Molecular Screening Center.
# PRMT1 FP inh: PRMT1 (human) inhibition, primary screen | Q99873 | recombinant PRMT1, activity-based probe fluorescence polarization | inhibition, % at 2.79 µM | hit rate 1.3% among 370,000 | AID 652257;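 active = inhibition above about 21% made by adding two undisclosed values, limit read from the data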
# ABHD4 inh: inhibits mouse alpha/beta hydrolase domain 4; Q8VD66; hit rate 0.54% among 370,000; inhibition, % at 8.92 µM; purified mABHD4, FP-Rh probe fluorescence polarization;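 active = inhibition exceeding the mean over every tested compound plus 3 SD, cut at about 30% in these data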;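 also: 0% = plate median of compound wells and 100% = S159A mutant with DMSO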
#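 Test system: mouse ABHD4 enzyme, wild type. Reagent: FP-Rh fluorescent activity-based probe, added after compound pre-incubation. Timing: pre-incubation 45 min, probe exposure 60 min, at 25 °C. Technique: FP readout, ex 525 nm / em 598 nm. Benchmarks: high control S159A mutant with DMSO, low control median of compound wells.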
# rCAG RNA binder: molecules binding r(CAG) RNA repeats; inhibition, % at 3 µM; AID 651821; hit rate 1.3% among 370,000; r(CAG) RNA repeat, TO-PRO-1 dye displacement fluorescence;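 active = inhibition above the plate cutoff, the mean of all test compounds on that plate plus 3 SD, cut at about 35% in these data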;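 also: 0% = DMSO alone and 100% = 100 µM mitoxantrone as full dye displacement; higher means more dye released from RNA so lower well fluorescence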
# LEDGF integ inh: blocks HIV-1 LEDGF/p75-dependent DNA integration; AID 743269; TR-FRET IN-LEDGF/p75 DNA integration, Eu/Cy5; hit rate 0.64% among 370,000; inhibition, % at 3.7 µM;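 active = inhibition above the screen-wide mean plus 3 SD, cut at about 13% in these data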;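 also: signal is the Cy5 over europium emission ratio at 671 and 618 nm; 0% = plate median of compound wells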
# DAGLB inhibitor: diacylglycerol lipase beta (human) inhibition. Q8NCG7. HEK293T DAGLB membrane lysate, EnzChek fluorogenic substrate. inhibition, % at 5.17 µM. hit rate 0.059% among 340,000; in the data active = inhibition above about 34%;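 also: 0% = enzyme with vehicle and 100% = wells lacking enzyme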
# Target sequence (Q8NCG7 whole entry, looked up): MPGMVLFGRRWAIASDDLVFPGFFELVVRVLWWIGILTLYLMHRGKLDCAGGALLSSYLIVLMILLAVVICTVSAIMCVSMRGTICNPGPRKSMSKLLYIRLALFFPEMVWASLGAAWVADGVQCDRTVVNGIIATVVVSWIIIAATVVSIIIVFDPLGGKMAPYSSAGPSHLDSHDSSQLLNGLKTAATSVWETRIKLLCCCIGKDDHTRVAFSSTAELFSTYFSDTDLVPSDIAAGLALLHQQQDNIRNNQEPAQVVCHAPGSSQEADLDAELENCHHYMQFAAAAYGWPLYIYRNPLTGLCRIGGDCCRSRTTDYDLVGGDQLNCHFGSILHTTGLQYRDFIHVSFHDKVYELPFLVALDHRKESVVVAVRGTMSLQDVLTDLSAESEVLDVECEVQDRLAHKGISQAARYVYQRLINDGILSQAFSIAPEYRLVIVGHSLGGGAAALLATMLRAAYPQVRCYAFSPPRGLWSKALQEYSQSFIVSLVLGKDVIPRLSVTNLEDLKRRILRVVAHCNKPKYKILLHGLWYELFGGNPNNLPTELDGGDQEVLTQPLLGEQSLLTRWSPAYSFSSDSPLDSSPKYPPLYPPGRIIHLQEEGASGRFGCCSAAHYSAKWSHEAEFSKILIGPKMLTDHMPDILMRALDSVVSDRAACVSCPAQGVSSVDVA
# HTRA1 inhibitor: HTRA1 (human) protease inhibition. recombinant HTRA1, FP-rhodamine activity-based probe, fluorescence polarization. Q92743. inhibition, % at 5.96 µM. AID 504803. hit rate 0.5% among 340,000; in the data active = inhibition above about 36%;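 also: 0% = enzyme with DMSO and 100% = wells lacking enzyme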
# IN multimer act: activates HIV-1 integrase multimerization in LEDGF counter-screen | shares compounds with LEDGF integ inh | TR-FRET HIV-1 integrase multimerization, biochemical | activation, % at 7.7 µM | hit rate 17% among 2,000 | AID 1053131; in the data active = activation above about 8.9%
# TR-FRET interf: counter-screen for LEDGF/p75 integration inhibitors: TR-FRET optical interference | shares compounds with LEDGF integ inh | TR-FRET optical interference counterscreen, HIV-1 IN multimerization | inhibition, % at 7.7 µM | 2,000 tested, under 10 active;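 active = inhibition above the mean over all tested compounds plus 3 SD, which no compound reached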;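 also: 0% = integrase with antibodies and DMSO and 100% = antibodies without integrase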
# IN-LEDGF confirm: confirmation of HIV-1 LEDGF/p75-dependent integration inhibitors; shares compounds with LEDGF integ inh; TR-FRET LEDGF/p75-dependent HIV-1 integration, biochemical; inhibition, % at 3.7 µM; hit rate 36% among 2,000; in the data active = inhibition above about 14%
# Active calls of the source: *; . = no result shown. Hits are enriched below; roughly 3.2% of the tested compounds scored in any of these assays.
SMILES,PRMT1 FP inh,ABHD4 inh,rCAG RNA binder,LEDGF integ inh,DAGLB inhibitor,HTRA1 inhibitor,IN multimer act,TR-FRET interf,IN-LEDGF confirm
Cc1cc(=O)oc2cc3c(cc12)OCO3,8,-3,-3,4,-1,3,.,.,.
O=C(NCCN1C(=O)C2C3C=CC(C3)C2C1=O)N1CCCCC1 (configuration not stated),6,-7,-2,4,-2,2,.,.,.
CSc1nc(-c2ccco2)nn1S(=O)(=O)c1ccc(C)cc1,7,8,5,6,3,5,.,.,.
COC(=O)CSc1nnc(NC(=O)c2ccc3c(c2)OCO3)s1,-1,0,1,25*,0,7,0,-1,-13
Cc1ccccc1-c1cc2nc(NCc3cccnc3)n(C)c(=O)c2s1,-5,-13,-1,91*,.,.,1,-4,0
O=C(CCS(=O)(=O)c1ccc(Br)cc1)N1CCN(c2ccc(Cl)cc2)CC1,-3,0,3,0,0,8,.,.,.
C=CCNC(=S)N1N=C(c2ccco2)CC1c1ccco1 (configuration not stated),3,2,4,17*,1,-4,2,-8,7
CC(=O)c1ccc(OC(C)C(=O)NC2CCCCC2C)cc1 (configuration not stated),0,4,2,0,2,-2,.,.,.
Cc1ccc(NC(=O)CSc2nncc3ccccc23)cc1,0,3,2,1,-4,-12,.,.,.
COc1cc(CNc2ncnc3c2ncn3[C@H]2CN(Cc3cccc(C(F)(F)F)c3)C[C@@H](COC(C)=O)O2)cc(OC)c1OC,-1,-12,4,38*,.,.,1,-7,-8
CC(=O)c1cccc(Oc2ncccn2)c1,4,5,1,-1,-1,-3,.,.,.
COc1ccc(CNc2ccccc2)cc1Br,3,-5,0,22*,-1,1,0,2,3
COC(=O)c1cc(C)nc2c1C(=O)C(=O)C=C2N1CCOCC1,0,11,1,38*,-19,30,1,-4,78*
CCCCNC(=O)CS(=O)Cc1nc(-c2cccs2)oc1C (configuration not stated),3,-2,7,2,3,3,.,.,.
CNC(=O)C1CC(=O)N(CCc2ccccc2)C(=Nc2ccc(OC)cc2)S1 (configuration not stated),6,-2,-3,-1,-4,-2,.,.,.
CC(=O)N(CCC(c1ccco1)C(C)C)Cc1ccc(OC(C)C)cc1 (configuration not stated),4,11,-5,-3,-7,-23,.,.,.
O=C1CSc2ccccc2N1Cc1ccc(F)cc1,0,4,-1,38*,-4,-5,1,-5,-5
COC(=O)c1cc(C(=O)OC)cc(N2C(=O)CC(Sc3nc(C)cc(C)n3)C2=O)c1 (configuration not stated),5,-12,1,2,0,1,.,.,.
CC(/C=N/NC(=O)Cc1cccn1C)=C\c1ccco1,5,4,18,37*,4,9,1,-5,6
Cc1cccc(CN2CCSCCS2(=O)=O)c1,-1,3,0,-3,.,.,.,.,.
Cc1c(CN2CCN(c3ncc(Cc4ccccc4)cn3)CC2)c(=O)n(-c2ccccc2)n1C,-4,-4,-1,3,.,.,.,.,.
O=C(Nc1ccccc1N1CCCCC1)c1ccc(OC(F)F)cc1,3,0,-2,36*,-18,-17,1,-4,4
CN(C)S(=O)(=O)c1cccc(C(=O)OCC(=O)Nc2sccc2C(N)=O)c1,1,-6,15,6,1,-3,.,.,.
CC(Sc1nnc(-c2ccccc2Br)o1)C(=O)N1CCOCC1 (configuration not stated),4,-1,-2,23*,3,-1,-2,8,-4
CCc1nnc(N/N=C/c2cc(Br)c(O)cc2O)n1N,6,13,2,50*,0,20,11*,-53,-3
SMILES,PRMT1 FP inh,ABHD4 inh,rCAG RNA binder,LEDGF integ inh,DAGLB inhibitor,HTRA1 inhibitor,IN multimer act,TR-FRET interf,IN-LEDGF confirm
CC(=O)N1CCN(c2ccc(NCc3cccc(C)c3)cc2)CC1,2,29,0,14*,2,17,3,-17,-2
O=C(CSc1ccccc1)Nc1cccc(NC(=O)c2ccco2)c1,-1,-3,-5,16*,-5,-19,1,-5,-9
CCN(CCn1cccn1)Cc1c(C(=O)N2CCCCCCC2)nc2ccc(Cl)cn12,3,0,-11,27*,0,-2,1,-6,-5
O=C(NCc1n[nH]c(=S)n1-c1ccccc1)c1ccco1,3,4,-2,15*,-1,0,0,2,-8
O=C(C=C1SCCS1)/C=C/c1ccco1,22*,8,10,14*,-1,-3,5,-27,35*
O=C1CSC(c2ccc(Cl)c(Cl)c2)N1c1nccs1 (configuration not stated),9,-8,5,18*,-10,-16,-2,11,-4
COc1ccc(CC(=O)N2CCN(C(=O)Cc3ccc(OC)cc3)CC2)cc1,-3,1,3,2,-1,-3,.,.,.
COc1ccc2[nH]cc(CC(=O)O)c2c1,8,-4,3,2,0,2,.,.,.
CN1CCN(CP(=O)(N2CCOCC2)N2CCOCC2)CC1,-2,5,1,27*,0,1,6,-21,3
O=C(O)C1C(c2ccccc2)C(C(=O)OCCCO)C1c1ccccc1 (configuration not stated),5,0,4,-2,-1,-7,.,.,.
CC1CCc2c(sc(NC(=O)COC(=O)C3CCCO3)c2C#N)C1 (configuration not stated),3,1,0,1,-9,-7,.,.,.
O=C(Nc1ccc(C(=O)O)cc1)/C(=C\c1ccco1)NC(=O)c1ccccc1,19,2,3,6,0,-4,.,.,.
c1cn2cc(-c3ccc(CN4CCOCC4)cc3)ccc2n1,2,-2,4,89*,.,.,1,-4,-1
O=Cc1cccc(OC(=O)Nc2ccccc2)c1,3,2,-1,-6,.,.,.,.,.
